Measured values: ChEMBL document CHEMBL1130028, “A comparison of structure-activity relationships between spermidine and spermine analogue antineoplastics” (J Med Chem, 1997)

Columns and labels:
L1210 [1] = test: Percentage of spermine (after 48 hr exposure to 500 uM) in L1210 cells.; assay type: functional, Mus musculus
Summary of the method: (§1)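 Log-phase L1210 cells were treated for 48 h with analogue at two concentrations. Cells were washed twice in cold RPMI-1640 and extracted with 0.6 N HClO4. Putrescine, spermidine and spermine were quantified by HPLC of dansyl derivatives and given as percent of untreated controls. Runs were in triplicate with untreated controls.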

[2] = Effect on ornithine decarboxylase (ODC) tested at 1 uM at 4 hour in L1210 cells; assay type: functional, Mus musculus
Summary of the method: (§2)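 L1210 cells were exposed to 1 μM analogue, for 4 h (ODC) or 6 h (AdoMetDC). Activity was measured as 14CO2 released from [14C]carboxyl-labelled L-ornithine (ODC) or S-adenosyl-L-methionine (AdoMetDC) and given as percent of untreated control. Each run included DEHSPM-treated positive controls. Values are the mean of at least three experiments.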

L1210 [3] = test: Percentage of putrescine (after 48 hr exposure to 100 uM) in L1210 cells.; assay type: functional, Mus musculus; summary of the method: as §1
L1210 [4] = test: Percentage of putrescine after 48 hr exposure to the compound (500 uM ) in L1210 cells; assay type: functional, Mus musculus; summary of the method: as §1
L1210 [5] = test: Intracellular levels in L1210 cells following 500 uM exposure.; assay type: functional, Mus musculus
Summary of the method: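 L1210 cells were grown 48 h in medium containing 500 μM analogue. Cellular contents were analysed by HPLC of dansyl derivatives and given as pmol/10^6 cells, as parent drug and metabolites with the % of total drug in the cell.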

L1210 [6] = test: Percentage of spermine (after 48 hr exposure to 100 uM) in L1210 cells.; assay type: functional, Mus musculus; summary of the method: as §1
L1210 [7] = test: Growth inhibitory activity against L1210 cells (48h); assay type: functional, cell-based; conditions: Mus musculus, L1210, 48 h
Summary of the method: (§3)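 Murine L1210 leukemia cells were kept in log growth in RPMI-1640 with 10% fetal calf serum or NuSerum, HEPES-MOPS buffer and 1 mM aminoguanidine. IC50 is the concentration giving 50% of untreated control growth, as the mean of at least two experiments.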

L1210 [8] = test: Growth inhibitory activity against L1210 cells (96h); assay type: functional, cell-based; conditions: Mus musculus, L1210, 96 h; summary of the method: as §3
[9] = target: Spermidine/spermine N(1)-acetyltransferase (SAT) (Mus musculus) (UniProt Q6P8J2+P48026); test: Effect on Spermidine/Spermine-Acetyltransferase (SSAT ) at 10 uM at 48 hour in L1210 cells; assay type: functional, cell-based
Chain of Spermidine/spermine N(1)-acetyltransferase (SAT) (Mus musculus) (P48026 whole entry, looked up): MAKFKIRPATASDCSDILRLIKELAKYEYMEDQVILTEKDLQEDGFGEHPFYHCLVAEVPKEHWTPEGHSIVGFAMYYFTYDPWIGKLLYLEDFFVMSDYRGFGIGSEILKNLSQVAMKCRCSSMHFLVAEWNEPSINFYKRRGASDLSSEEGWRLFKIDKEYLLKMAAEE
Chain of Spermidine/spermine N(1)-acetyltransferase (SAT) (Mus musculus) (Q6P8J2 whole entry, looked up): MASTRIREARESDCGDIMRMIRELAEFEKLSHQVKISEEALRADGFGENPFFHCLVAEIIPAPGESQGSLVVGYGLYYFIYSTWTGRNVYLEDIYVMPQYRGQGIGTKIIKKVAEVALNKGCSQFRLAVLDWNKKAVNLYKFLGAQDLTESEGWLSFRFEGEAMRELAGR
Summary of the method: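 L1210 cells were exposed to 10 μM triamine for 48 h. SSAT activity was taken as [14C]N1-acetylspermidine formed from spermidine and [14C]acetyl-CoA, given as percent of untreated control. DENSPM-treated cells served as positive control. Values are the mean of at least three experiments.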

[10] = Binding affinity values for polyamine transporter was determined
[11] = target: T1, S-adenosylmethionine decarboxylase proenzyme 1 (Mus musculus) (UniProt P0DMN7); test: Effect on S-Adenosyl-methionine decarboxylase (AdoMetDC) tested at 1 uM at 6 hour in L1210 cells; assay type: functional, cell-based; summary of the method: as §2
T1 sequence (whole entry): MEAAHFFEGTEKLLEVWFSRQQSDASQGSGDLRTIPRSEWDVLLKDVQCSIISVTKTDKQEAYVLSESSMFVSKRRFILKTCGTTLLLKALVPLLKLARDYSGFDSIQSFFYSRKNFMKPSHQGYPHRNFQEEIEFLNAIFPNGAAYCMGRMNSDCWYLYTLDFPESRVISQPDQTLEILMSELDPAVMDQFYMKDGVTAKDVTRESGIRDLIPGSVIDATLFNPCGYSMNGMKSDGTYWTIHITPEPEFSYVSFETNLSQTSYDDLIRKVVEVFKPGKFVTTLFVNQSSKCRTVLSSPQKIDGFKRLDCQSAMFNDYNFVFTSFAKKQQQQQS

L1210 [12] = test: Percentage of spermidine (after 48 hr exposure to 100 uM) in L1210 cells.
L1210 [13] = test: Percentage of spermidine (after 48 hr exposure to 500 uM) in L1210 cells.

SMILES	Polyamine (L1210 [1]) [%]	ODC [2] [%]	Polyamine (L1210 [3]) [%]	Polyamine (L1210 [4]) [%]	Picoequivalents of amine/10e6 cells (L1210 [5])	Polyamine (L1210 [6]) [%]	IC50 (L1210 [7]) [µM]	IC50 (L1210 [8]) [µM]	SSAT [9] [%]	Ki [10] [µM]	AdoMetDC [11] [%]	Spermidine % (L1210 [12]) [%]	Spermidine % (L1210 [13]) [%]
CCCNCCCCNCCCCN	66	20	0	0	20550	82	100	0.6	570	5	59	2	0
NCCCCNCCCCN	21	11	0	–	–	32	> 100	3	430	3.4	54	4	2
CCCNCCCCNCCCN	95	14	0	0	19590	–	> 100	55	500	8.5	64	33	16
CNCCCCNCCCNC	54	22	0	0	16090	58	> 100	1.7	270	5.1	68	5	0
CCCNCCCCCNCCCCNCCC	–	83	0	0	15150	–	100	1.2	80	75	86	40	31
NCCCCCNCCCCCN	20	16	0	0	–	33	100	0.4	90	14	88	0	0
CCNCCCNCCCN	–	42	–	–	–	–	> 100	> 100	390	34	58	–	–
CNCCCCNCCCCNC	–	20	0	0	20340	–	> 100	0.9	510	5.5	86	3	0
CNCCCNCCCNC	48	17	0	0	18400	58	> 100	4.8	250	60	41	9	6
CCNCCCNCCCCN	53	10	0	0	16990	80	> 100	4	430	8.6	58	25	14
CCCNCCCNCCCCN	72	18	0	0	18250	90	> 100	28	1200	3	56	25	15
CCCNCCCNCCCNCCC	–	100	70	68	15010	96	> 100	60	220	125	99	76	71
CCCNCCCCCNCCCCCNCCC	–	73	59	51	13910	97	> 100	6	90	87	123	73	69
NCCCCCNCCCCN	35	19	0	–	–	53	> 100	0.18	410	1.4	57	1	0
NCCCCNCCCN [SPERMIDINE]	–	16	0	0	–	–	> 100	> 100	160	2.2	43	–	–
CCCNCCCCNCCCCNCCC	–	86	0	0	15990	–	> 100	6	420	67	123	19	7
